Calls of active or inactive are those of the source. No cut-off for these calls is given here.
Experiments:
Rattus norvegicus [1] = assay: Induction of vaginal cornification in ovariectomized mature rat at 5 to 10 mg/kg, po administered with sesame oil by Allen-Doisy method relative to control; format: functional; details: dose mg/kg 5-10
Procedure, shortened: (§1)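 Allen-Doisy test in ovariectomized mature rats, 14-59 rats per compound and 4-20 per group. Dose ranges were set from the uterotropic results. A smear counted as positive if it was mainly nucleated or cornified epithelial cells with no leucocytes. Results are given as the dose ranges giving positive smears.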

Rattus norvegicus [2] = assay: Antiestrogenic activity in ethynylestradiol-stimulated immature rat assessed as doubling of uterine weight up to 3 mg/kg, po administered for three days by uterotropic assay; format: functional, organism-based; parameters: dose 3 mg/kg
Procedure, shortened: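 Modified Edgren–Calhoun method in immature rats. The test material was given orally for 3 days together with enough ethynylestradiol to double uterine weight, and uterine weight was the end point.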

[3] = Displacement of 17beta-[3H]estradiol from rabbit uterine estrogen receptor after 16 to 18 hrs by liquid scintillation counting; parameters: species or system Oryctolagus cuniculus
Procedure, shortened: (§2)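 Rabbit uterine cytosol, 0.7 μg protein per tube, with 16000 dpm 17β-[3H]estradiol (113 Ci/mmol) in Tris-HCl pH 8.0, 0.001 M EDTA, 0.25 M sucrose. Eight concentrations from 1 × 10^-10 to 1 × 10^-4 M were run in duplicate and incubated 16-18 h at 4 °C. Bound and free were separated with dextran-coated charcoal, bound radioactivity was read by liquid scintillation, and results were compared with standards.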

Oryctolagus cuniculus [4] = species: Oryctolagus cuniculus; assay: Displacement of 17beta-[3H]estradiol from rabbit uterine estrogen receptor after 16 to 18 hrs by liquid scintillation counting relative to ethynylestradiol; procedure, shortened: as §2
Rattus norvegicus [5] = assay: Estrogenic activity in immature rat administered orally with sesame oil as three doses by uterotropic assay relative to ethynylestradiol; format: functional
Procedure, shortened: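 Six-point oral assay in immature rats, with three doses of ethynylestradiol standard and three doses of test compound in sesame oil, 9-15 rats per dose group. Dose-response lines were checked for linearity and parallelism. Relative potency and 95% confidence limits were computed, and values are combined from three assays.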

Rattus norvegicus [6] = assay: Induction of vaginal cornification in ovariectomized mature rat at 10 to 20 mg/kg, po administered with sesame oil by Allen-Doisy method relative to control; format: functional; details: dose mg/kg 10-20; procedure, shortened: as §1
Oryctolagus cuniculus [7] = species: Oryctolagus cuniculus; assay: Displacement of 17beta-[3H]estradiol from rabbit uterine estrogen receptor at 1 x 10^-4 M after 16 to 18 hrs by liquid scintillation counting; procedure, shortened: as §2
Rattus norvegicus [8] = assay: Induction of vaginal cornification in ovariectomized mature rat at 0.25 to 0.5 mg/kg, po administered with sesame oil by Allen-Doisy method relative to control; format: functional; details: dose mg/kg 0.25-0.5; procedure, shortened: as §1
Rattus norvegicus [9] = assay: Induction of vaginal cornification in ovariectomized mature rat at 0.025 to 0.1 mg/kg, po administered with sesame oil by Allen-Doisy method relative to control; format: functional; details: dose mg/kg 0.025-0.1; procedure, shortened: as §1
Rattus norvegicus [10] = assay: Induction of vaginal cornification in ovariectomized mature rat at 0.005 to 0.010 mg/kg, po administered with sesame oil by Allen-Doisy method relative to control; format: functional; details: dose mg/kg 0.005-0.010; procedure, shortened: as §1

IC50 [3] [nM] | Ratio (Oryctolagus cuniculus [4]) | inhibition (Oryctolagus cuniculus [7]) | SMILES | Ratio (Rattus norvegicus [5]) | Activity (Rattus norvegicus [9]) [%] | also measured
15 | 0.016 | – | C#C[C@@]1(O)CC[C@H]2[C@@H]3CCc4cc(O)ccc4[C@H]3CC[C@@]21C | – | – | Activity (Rattus norvegicus [1]): 0%; Activity (Rattus norvegicus [2]): inactive
– | – | inactive | C#C[C@@]1(O)CC[C@H]2[C@@H]3CCc4cc(OC)ccc4[C@H]3CC[C@@]21C | 0.0023 | – | Activity (Rattus norvegicus [6]): 0%
– | – | inactive | C#C[C@@]1(O)CC[C@H]2[C@@H]3CCc4cc(OC5CCCC5)ccc4[C@H]3CC[C@@]21C | 0.05 | – | Activity (Rattus norvegicus [8]): 25%
0.24 | – | – | C#C[C@]1(O)CC[C@H]2[C@@H]3CCc4cc(O)ccc4[C@H]3CC[C@@]21C [ETHINYL ESTRADIOL] | – | 10 | –
200 | 0.0012 | – | C#C[C@]1(O)CC[C@H]2[C@@H]3CCc4cc(OC)ccc4[C@H]3CC[C@@]21C [MESTRANOL] | 0.84 | 11 | –
6000 | 4e-05 | – | C#C[C@]1(O)CC[C@H]2[C@@H]3CCc4cc(OC5CCCC5)ccc4[C@H]3CC[C@@]21C [QUINESTROL] | 1.66 | – | Activity (Rattus norvegicus [10]): 40%

Source: ChEMBL document CHEMBL3228027, “Synthesis and estrogenic properties of 17-epi-ethynylestradiol and its ether derivatives epimestranol and epiquinestrol” (J Med Chem, 1979)
